Assay [1] in a line: Inhibition of reassociation of kinetochore with BubR1 in human DLD-1 cells assessed as BubR1/ACA fluorescence ratio measured for 40 mins (reference value: 2.23+/-1.21). It is filed as functional.
The subject of assay [2] is HeLa. The assay is described as follows: Induction of cell cycle arrest in human HeLa cells assessed as mitotic index measured after 6 hrs relative to control. It is filed as functional.
A short description of assay [3]: Inhibition of reassociation of kinetochore with BubR1 in human DLD-1 cells assessed as inter-kinetochore distance measured for 40 mins (reference value: 0.89+/-0.20 uM). In kind it is functional.
In assay [4] the test system is DLD-1. In words: Effect on human DLD-1 cells assessed as localization of survivin to centromere measured after 1 hr by immunofluorescence imaging analysis. In kind it is functional, cell-based.
Assay [5] concerns HeLa. The assay is described as follows: Induction of mitosis in human HeLa cells assessed as peaked mitotic index at 10 hrs by flow cytometric analysis. It is filed as functional, cell-based. (In general: Flow cytometry measures light scatter and fluorescence of single cells or particles in a stream.)
The test system of assay [6] is DLD-1. In words: Effect on human DLD-1 cells assessed as reduction in kinetochore bound Mad2 measured after 1 hr by immunofluorescence imaging analysis. In kind it is functional, cell-based.
In assay [7] the test system is HeLa. In words: Effect on nocodazole pretreated human HeLa cells assessed as compromising of microtubule polymerization induced spindle check point function. In kind it is functional, cell-based.
Assay [8] concerns DLD-1. In words: Effect on human DLD-1 cells assessed as reduction in fluorescence intensity of kinetochore bound BubR1/ACA ratio in presence of nocodazole measured by immunofluorescence imaging analysis relative to control. It is filed as functional. The arrangement: scale not given: the % may be the effect or the level left.
Assay [9] concerns HeLa. The assay is described as follows: Induction of cell cycle arrest in human HeLa cells assessed as increase in cyclin B1 level measured after 1 hr by immunoblot analysis. It is filed as functional, cell-based. In a few lines:
(§1)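 Mitotic HeLa cells were collected by selective detachment after a 12-h nocodazole block, washed free of nocodazole, and replated in the drug combinations. Cells were harvested at set times. Mitotic index was scored by MPM-2 reactivity, cyclin B1 was measured by immunoblot, and DNA content was read as histograms.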
On the technique in general: A western blot detects proteins with antibodies after separation by electrophoresis.

Assay [10] concerns DLD-1. In words: Induction of cell cycle arrest in human DLD-1 cells assessed as accumulation of cells at mitotic stage upto 6 hrs by SEM analysis. In kind it is functional, cell-based.
In assay [11] the test system is DLD-1. The assay is described as follows: Inhibition of chromosome alignment in human DLD-1 cells assessed as abnormal chromosome appearance upto 6 hrs. In kind it is functional, cell-based.
The test system of assay [12] is HeLa. In words: Induction of cell cycle arrest in 12 hrs nocodazole block pretreated human HeLa cells assessed as mitotic stage exit in presence of nocodazole measured after 4 hrs. It is filed as functional, cell-based. The method in brief: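 HeLa cells were held in a nocodazole block for 2 or 12 h, and mitotic cells were harvested. They were replated in nocodazole alone or nocodazole plus test drug. Mitotic index was scored by MPM-2 reactivity after 4 h.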

The next assay deals with DLD-1 (Homo sapiens). The assay is described as follows: Effect on paclitaxel pretreated human DLD-1 cells assessed as compromising of microtubule polymerization induced spindle check point function.
Assay [13] has as its system DLD-1. In words: Effect on human DLD-1 cells assessed as localization of Aurora B to centromere measured after 1 hr by immunofluorescence imaging analysis. It is filed as functional, cell-based.
The next assay has as its system A549. In words: Induction of endoreduplication in human A549 cells measured after 48 hrs. In kind it is functional, cell-based.
Assay [14] deals with Mitotic checkpoint serine/threonine-protein kinase BUB1 beta (Homo sapiens) (UniProt O60566). In words: Inhibition of BubR1 phosphorylation in mitotic human HeLa cells released from G1/S blocks by immunoblotting analysis. In kind it is cell-based.
Assay [15] has as its system DLD-1. The assay is described as follows: Inhibition of sister chromatid separation in human DLD-1 cells. It is filed as functional, cell-based.
Assay [16] deals with DLD-1. The assay is described as follows: Effect on human DLD-1 cells assessed as reduction in kinetochore bound BubR1 measured after 1 hr by immunofluorescence imaging analysis. In kind it is functional, cell-based.
In assay [17] the test system is DLD-1. The assay is described as follows: Effect on human DLD-1 cells assessed as reduction in kinetochore bound CenP-E measured after 1 hr by immunofluorescence imaging analysis. In kind it is functional, cell-based.
Assay [18] addresses Mitotic checkpoint serine/threonine-protein kinase BUB1 beta (Homo sapiens) (UniProt O60566). In words: Inhibition of BubR1 phosphorylation in mitotic human HeLa cells released from G1/S blocks in presence of nocodazole by immunoblotting analysis. It is filed as cell-based.
In assay [19] the test system is DLD-1. The assay is described as follows: Inhibition of chromosome alignment in human DLD-1 cells assessed as reduction of metaphase and anaphase spindle proportion for 1 hr. In kind it is functional, cell-based.
For a further assay, the system named is hTERT-HME1. The assay is described as follows: Induction of endoreduplication in human HME cells measured after 48 hrs. It is filed as functional, cell-based.
The target in assay [20] is Mitotic checkpoint serine/threonine-protein kinase BUB1 beta (Homo sapiens) (UniProt O60566). The assay is described as follows: Inhibition of BubR1 immunoprecipitate phosphorylation in mitotic human HeLa cells released from G1/S blocks. It is filed as cell-based.
The test system of assay [21] is HeLa. In words: Induction of mitosis in human HeLa cells assessed as cyclin B1 level at 18 hrs by flow cytometric analysis. It is filed as functional, cell-based.
Assay [22] has as its system HeLa. The assay is described as follows: Induction of cell cycle arrest in human HeLa cells assessed as increase in cyclin B1 level measured after 2 hrs by immunoblot analysis. In kind it is functional, cell-based. The method in brief: as §1
The test system of assay [23] is HeLa. In words: Induction of cell cycle arrest in human HeLa cells assessed as accumulation of cells at mitotic stage measured after 2 hrs. It is filed as functional, cell-based. The method in brief: as §1

The source made the active and inactive calls. No cut-off for these calls is given here.

Mitotic checkpoint serine/threonine-protein kinase BUB1 beta (Homo sapiens), sequence (O60566 whole entry): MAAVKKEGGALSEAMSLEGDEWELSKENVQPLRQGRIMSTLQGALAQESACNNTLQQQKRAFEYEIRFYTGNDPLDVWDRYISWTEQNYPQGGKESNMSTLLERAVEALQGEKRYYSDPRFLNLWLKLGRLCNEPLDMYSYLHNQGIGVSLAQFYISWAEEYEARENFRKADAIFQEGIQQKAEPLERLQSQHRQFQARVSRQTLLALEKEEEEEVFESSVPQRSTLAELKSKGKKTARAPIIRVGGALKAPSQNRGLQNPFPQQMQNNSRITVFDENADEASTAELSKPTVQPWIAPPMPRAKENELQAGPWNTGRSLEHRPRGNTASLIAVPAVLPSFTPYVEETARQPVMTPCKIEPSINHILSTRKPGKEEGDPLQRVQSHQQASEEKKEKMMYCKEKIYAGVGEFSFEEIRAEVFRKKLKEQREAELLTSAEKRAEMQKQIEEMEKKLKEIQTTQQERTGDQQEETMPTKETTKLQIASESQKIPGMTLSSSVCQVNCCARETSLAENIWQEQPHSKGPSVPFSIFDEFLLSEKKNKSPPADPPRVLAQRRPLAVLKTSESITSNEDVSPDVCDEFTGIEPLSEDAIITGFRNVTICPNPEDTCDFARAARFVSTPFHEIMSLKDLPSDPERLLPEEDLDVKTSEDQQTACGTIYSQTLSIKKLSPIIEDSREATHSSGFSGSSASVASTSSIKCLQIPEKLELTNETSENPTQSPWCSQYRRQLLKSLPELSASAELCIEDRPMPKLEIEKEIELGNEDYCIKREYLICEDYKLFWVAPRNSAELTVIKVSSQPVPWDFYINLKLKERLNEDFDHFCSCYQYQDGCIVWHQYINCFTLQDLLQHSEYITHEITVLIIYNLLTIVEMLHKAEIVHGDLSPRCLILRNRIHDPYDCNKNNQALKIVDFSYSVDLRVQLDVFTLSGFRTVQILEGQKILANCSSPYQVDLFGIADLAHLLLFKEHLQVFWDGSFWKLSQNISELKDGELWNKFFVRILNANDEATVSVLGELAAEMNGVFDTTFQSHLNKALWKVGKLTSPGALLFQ

Regarding `CC(=O)O[C@H]1C(=O)[C@@]2(C)[C@H]([C@H](OC(=O)c3ccccc3)[C@]3(O)C[C@H](OC(=O)[C@H](O)[C@@H](NC(=O)c4ccccc4)c4ccccc4)C(C)=C1C3(C)C)[C@]1(OC(C)=O)CO[C@@H]1C[C@@H]2O` [PACLITAXEL], the Activity in assay [1] is 3.86; with HeLa [2] it was around 25%. Also, the inter-kinetochore distance in [3] was determined as 0.58 µm.

Consider `COc1cc2c(Nc3ccc(NC(=O)c4ccccc4)cc3)ncnc2cc1OCCCN1CCOCC1`, for which the result in the assay with DLD-1 [4], in the assay on HeLa [5], in the assay on DLD-1 [6], with HeLa [7], in the assay on HeLa [9] and in the assay on DLD-1 [10] was Active. The outcome in the assay with HeLa [12], with DLD-1 (Homo sapiens), in the assay with DLD-1 [13], with A549, in the assay on DLD-1 [16] and with DLD-1 [17] was Active. Moreover, the result in the assay on hTERT-HME1 and in the assay on HeLa [21] was Active. In addition, in the assay on DLD-1 [8], the Activity was determined as 0%. The inhibition entry (in the assay with DLD-1 [11]; in assay [14]; in [18]; in the assay on DLD-1 [19]) was “Active” in each case. In addition, the inhibition result (in the assay with DLD-1 [15]; in assay [20]) was “inactive” throughout.

Turning to `COC(=O)Nc1nc2cc(C(=O)c3cccs3)ccc2[nH]1` [NOCODAZOLE], the result in the assay on HeLa [22], in the assay with DLD-1 [10], in the assay with HeLa [23] and in the assay on HeLa [21] was Active. Besides, in the assay with HeLa [2], the Activity is given as around 25%.

The values above are taken from ChEMBL document CHEMBL5661966, “Aurora B couples chromosome alignment with anaphase by targeting BubR1, Mad2, and Cenp-E to kinetochores” (J Cell Biol, 2003).
